# Experimental data from paper PMC5061793 (British Journal of Clinical Pharmacology, 2016).
# “Also recorded” adds a separate entry of the source.
# Legend:
# rat hippocampal slices = settings: cited from earlier work
# [1] = Plasma pharmacokinetics after single rising oral doses of BI 409306; assay type: in vivo, human; settings: for AUC0–∞ ratio of tablet to solution: EM; for Cl F^−1: geometric mean (gCV%)
# Outline: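 Healthy males (21–50 y), CYP2C19-genotyped as homozygous EMs or PMs, given single oral doses after a ≥10 h fast: solution 0.5–5 mg, tablets 10–350 mg; PMs given 10 mg, then 100 mg tablet. Tablet/solution crossover at 5 and 50 mg. Plasma sampled −2 h to 24 h (48, 72 h if ≥10 mg). HPLC-MS/MS with isotope-labelled internal standard. Noncompartmental analysis; log-scale ANOVA for formulation and genotype.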
# [2] = preclinical studies; cited from earlier work
# [3] = Urinary excretion after single oral doses of BI 409306; assay type: in vivo, human; settings: for fe0–4: urine 0 h to 4 h, geometric mean (gCV%)
# Outline: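 Drug amounts were measured by HPLC-MS/MS, giving amounts and fractions excreted per interval. Dose proportionality of Ae0–4 was tested by linear regression in EMs and by a mixed-effects linear model in PMs, with a 95% CI on the slope.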
# healthy male subjects = assay: Safety and tolerability; assay type: in vivo, human
# Outline: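 Randomized, double-blind, placebo-controlled single-dose escalation, 3:1 active:placebo (six and two per group). Males 21–50 y, BMI 18.5–29.9 kg m−2, CYP2C19 EMs or PMs, dosed four per day ≥1 h apart, ≥5 days between levels. Monitored AEs, laboratory tests, physical exam, vital signs, cardiac monitoring, 12-lead ECG and 16-item Bond–Lader 100 mm mood VAS. Investigators rated tolerability on a four-point scale. Descriptive statistics.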
# [4] = tested on: patients with mild-to-moderate probable AD; settings: cited from earlier work
# [5] = after administration of 50 mg tablets
# [6] = dose levels of 10 mg and 100 mg
# [7] = single oral dose 2 mg sol EM (n = 6)
# [8] = single oral dose 5 mg sol EM (n = 6)
# [9] = single oral dose 5 mg tab EM (n = 6)
# [10] = single oral dose 10 mg tab EM (n = 6)
# [11] = single oral dose 10 mg tab PM (n = 6)
# [12] = single oral dose 50 mg sol EM (n = 8)
# [13] = single oral dose 50 mg tab EM (n = 6)
# [14] = single oral dose 100 mg tab EM (n = 5)
# [15] = single oral dose 100 mg tab PM (n = 6)
# [16] = single oral dose 200 mg tab EM (n = 6)
# [17] = single oral dose 350 mg tab EM (n = 6)
compound,measurement,setting,value
O=c1[nH]c(Cc2ccccn2)nc2c1cnn2C1CCOCC1 [BI 409306],synaptic plasticity (LTP),rat hippocampal slices,enhancement of LTP
same,AUC0–∞ ratio of tablet to solution,"[1]; 5 mg dose, 90% CI: 87.6%, 111%",98.5%
same,ratio (CYP2C19 PM to EM) of Cmax,"[1]; 10 mg dose, 90% CI: 125%, 401%",224%
same,ratio (CYP2C19 PM to EM) of AUC0–∞,"[1]; 10 mg dose, 90% CI: 291%, 843%",496%
same,AUC0–∞ ratio of tablet to solution,"[1]; 50 mg dose, 90% CI: 59.6%, 119%",84.2%
same,ratio (CYP2C19 PM to EM) of Cmax,"[1]; 100 mg dose, 90% CI: 124%, 421%",228%
same,ratio (CYP2C19 PM to EM) of AUC0–∞,"[1]; 100 mg dose, 90% CI: 254%, 677%",415%
same,"reduction of gMean AUC, tablet versus oral solution",[1]; [5],approximately 16%
same,"reduction of gMean Cmax, tablet versus oral solution",[1]; [5],approximately 20%
same,time following dose within which BI 409306 was eliminated,[1]; all DGs,≤ 24 h
same,AUC0–∞ in CYP2C19 PMs compared with EMs,[1]; [6],4.1–5.0 fold
same,Cmax in CYP2C19 PMs compared with EMs,[1]; [6],2.2–2.3 fold
same,Cl F^−1,[1]; single oral dose 0.5 mg sol EM (n = 6),6770 (50.4) ml min^−1
same,Cl F^−1,[1]; [7],5130 (41.3) ml min^−1
same,Cl F^−1,[1]; [8],3490 (27.0) ml min^−1
same,Cl F^−1,[1]; [9],3540 (32.2) ml min^−1
same,Cl F^−1,[1]; [10],5580 (69.8) ml min^−1
same,Cl F^−1,[1]; [11],1120 (35.5) ml min^−1
same,Cl F^−1,[1]; single oral dose 25 mg tab EM (n = 6),3810 (49.4) ml min^−1
same,Cl F^−1,[1]; [12],4130 (42.9) ml min^−1
same,Cl F^−1,[1]; [13],4970 (82.0) ml min^−1
same,Cl F^−1,[1]; [14],3660 (68.5) ml min^−1
same,Cl F^−1,[1]; [15],882 (21.4) ml min^−1
same,Cl F^−1,[1]; [16],2730 (44.4) ml min^−1
same,Cl F^−1,[1]; [17],2350 (17.1) ml min^−1
same,memory performance,[2],improved memory performance
same,urinary excretion of BI 409306,[3]; CYP2C19 EMs,< 2 % of the dose
same,dose proportionality exponent β of the power model for Ae0–4,"[3]; CYP2C19 EMs, entire dose range, 95% CI: 0.98, 1.12",1.05
same,urinary excretion of BI 409306,[3]; CYP2C19 PMs,up to 2.68 % of the dose
same,fe0–4,[3]; [7],0.483 (46.5) %
same,fe0–4,[3]; [8],0.583 (26.0) %
same,fe0–4,[3]; [9],0.611 (24.2) %
same,fe0–4,[3]; [10],0.461 (60.2) %
same,fe0–4,[3]; [11],1.30 (14.3) %
same,fe0–4,[3]; [12],0.594 (48.1) %
same,fe0–4,[3]; [13],0.523 (56.9) %
same,fe0–4,[3]; [14],0.597 (53.0) %
same,fe0–4,[3]; [15],1.78 (23.3) %
same,fe0–4,[3]; [16],0.676 (48.8) %
same,fe0–4,[3]; [17],0.786 (24.0) %
same,AE: Dizziness,healthy male subjects; 2 mg sol EM (n = 6),1 (16.7) n (%)
same,AE: Gastrointestinal disorders,healthy male subjects; 2 mg sol EM (n = 6),1 (16.7) n (%)
same,AE: Headache,healthy male subjects; 2 mg sol EM (n = 6),1 (16.7) n (%)
same,AE: Nausea,healthy male subjects; 2 mg sol EM (n = 6),1 (16.7) n (%)
same,AE: Nervous system disorders,healthy male subjects; 2 mg sol EM (n = 6),2 (33.3) n (%)
same,AE: Headache,healthy male subjects; 5 mg tab EM (n = 6),1 (16.7) n (%)
same,AE: Nervous system disorders,healthy male subjects; 5 mg tab EM (n = 6),1 (16.7) n (%)
same,AE: Diarrhoea,healthy male subjects; 10 mg tab PM (n = 6),1 (16.7) n (%)
same,AE: Gastrointestinal disorders,healthy male subjects; 10 mg tab PM (n = 6),1 (16.7) n (%)
same,AE: Headache,healthy male subjects; 10 mg tab PM (n = 6),2 (33.3) n (%)
same,AE: Nervous system disorders,healthy male subjects; 10 mg tab PM (n = 6),2 (33.3) n (%)
same,AE: Cardiac disorders,healthy male subjects; 50 mg tab EM (n = 6),1 (16.7) n (%)
same,AE: Extrasystoles,healthy male subjects; 50 mg tab EM (n = 6),1 (16.7) n (%)
same,AE: Palpitations,healthy male subjects; 50 mg tab EM (n = 6),1 (16.7) n (%)
same,AE: Chromatopsia,healthy male subjects; 100 mg tab PM (n = 6),1 (16.7) n (%)
same,AE: Eye disorders,healthy male subjects; 100 mg tab PM (n = 6),2 (33.3) n (%)
same,AE: Headache,healthy male subjects; 100 mg tab PM (n = 6),2 (33.3) n (%)
same,AE: Nervous system disorders,healthy male subjects; 100 mg tab PM (n = 6),2 (33.3) n (%)
same,AE: Photopsia,healthy male subjects; 100 mg tab PM (n = 6),1 (16.7) n (%)
same,AE: Presyncope,healthy male subjects; 100 mg tab PM (n = 6),1 (16.7) n (%)
same,AE: Headache,healthy male subjects; 200 mg tab EM (n = 6),1 (16.7) n (%)
same,AE: Nervous system disorders,healthy male subjects; 200 mg tab EM (n = 6),2 (33.3) n (%)
same,AE: Photophobia,healthy male subjects; 200 mg tab EM (n = 6),1 (16.7) n (%)
same,AE: Photopsia,healthy male subjects; 200 mg tab EM (n = 6),2 (33.3) n (%)
same,AE: Somnolence,healthy male subjects; 200 mg tab EM (n = 6),1 (16.7) n (%)
same,AE: Blurred vision,healthy male subjects; 350 mg tab EM (n = 6),1 (16.7) n (%)
same,AE: Cardiac disorders,healthy male subjects; 350 mg tab EM (n = 6),1 (16.7) n (%)
same,AE: Chromatopsia,healthy male subjects; 350 mg tab EM (n = 6),1 (16.7) n (%)
same,AE: Dry mouth,healthy male subjects; 350 mg tab EM (n = 6),1 (16.7) n (%)
same,AE: Gastrointestinal disorders,healthy male subjects; 350 mg tab EM (n = 6),2 (33.3) n (%)
same,AE: Nausea,healthy male subjects; 350 mg tab EM (n = 6),1 (16.7) n (%)
same,AE: Nervous system disorders,healthy male subjects; 350 mg tab EM (n = 6),1 (16.7) n (%)
same,AE: Photophobia,healthy male subjects; 350 mg tab EM (n = 6),1 (16.7) n (%)
same,AE: Photopsia,healthy male subjects; 350 mg tab EM (n = 6),2 (33.3) n (%)
same,AE: Sinus tachycardia,healthy male subjects; 350 mg tab EM (n = 6),1 (16.7) n (%)
same,AE: Somnolence,healthy male subjects; 350 mg tab EM (n = 6),1 (16.7) n (%)
same,dose up to which generally safe and well tolerated,healthy male subjects; CYP2C19 EM healthy male subjects,up to 350 mg
same,subjects with headache,"healthy male subjects; CYP2C19 EMs treated with BI 409306, all dose groups",three
same,subjects with photophobia/increased sensitivity to light,"healthy male subjects; CYP2C19 EMs, all dose groups",three
same,subjects with photopsia/flashing lights,"healthy male subjects; CYP2C19 EMs, all dose groups",five
same,dose up to which generally safe and well tolerated,healthy male subjects; CYP2C19 PM healthy male subjects,up to 100 mg
same,subjects with headache,healthy male subjects; CYP2C19 PMs treated with BI 409306 (10 mg and 100 mg),four
same,intensity of AEs,healthy male subjects; all AEs,mild to moderate
same,"B&L VAS scores: effects on mood, vigilance or stress levels",healthy male subjects; data not shown,no clinically relevant effects; also recorded: did not reveal any clinically relevant effects
same,"abnormalities in laboratory results, ECG findings or vital signs",healthy male subjects; exception: one episode of transient sinus tachycardia,No relevant abnormalities
same,overall safety and tolerability,"healthy male subjects; healthy male subjects, single rising doses",generally safe and well tolerated
same,onset of nervous system and eye disorder AEs after administration,healthy male subjects; most frequently reported AEs,20 to 30 min
same,time within which AEs mostly resolved,healthy male subjects; nervous system and eye disorders,1 to 2 h
same,serious AEs,"healthy male subjects; single doses 0.5–350 mg, EMs and PMs",No serious AEs occurred; also recorded: No serious AEs were reported
same,highest (maximum) tolerated dose,"healthy male subjects; single oral dose, CYP2C19 EMs",350 mg
"C[C@@H]1CN(Cc2ncccn2)C[C@H]1c1nc2c(cnn2C2CCOCC2)c(=O)[nH]1 [PF‐04447943, 6‐[(3S,4S)‐4‐methyl‐1‐(pyrimidin‐2‐ylmethyl)pyrrolidin‐3‐yl]‐1‐(tetrahydro‐2H‐pyran‐4‐yl)‐1,5‐dihydro‐4H‐pyrazolo[3,4‐d]pyrimidin‐4‐one]",incidence of severe AEs,[4],comparable to that with placebo
